Assay results reported in ChEMBL document CHEMBL2086252, “Syntheses and evaluation of anticonvulsant activity of novel branched alkyl carbamates” (J Med Chem, 2012).
The source made the active and inactive calls. The calls are words filed in the database; no cut-off is given here.

Legend:
Rattus norvegicus [1] = test: Anticonvulsant activity in Sprague-Dawley albino rat assessed as protection against maximal electroshock-induced seizures at 30 mg/kg, po after 30 mins; type: functional, organism-based; design: dose 30 mg/kg
Method in brief: (§1)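 Rats dosed orally. Anti-MES protection was scored as animals protected over animals tested at each time after dosing. Neurotoxicity was scored as motor impairment or sedation, as animals affected over animals tested.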

Rattus norvegicus [2] = test: Neurotoxicity in pilocarpine-induced status epilepticus Sprague-Dawley albino rat model assessed as minimal motor impairment at 50 mg/kg, ip after 0.5 hrs by rotarod test; type: toxicity, organism-based; design: dose 50 mg/kg, route intraperitoneal; conditions: in vivo
Method in brief: (§2)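 Rat pilocarpine status epilepticus model: test carbamate given at 0 or 30 min after the first observed Racine stage 3 motor seizure, which marks SE onset. Neurotoxicity was scored within the same model.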

Rattus norvegicus [3] = test: Neurotoxicity in pilocarpine-induced status epilepticus Sprague-Dawley albino rat model assessed as minimal motor impairment at 100 mg/kg, ip after 1 hr by rotarod test; type: toxicity, organism-based; design: dose 100 mg/kg, route intraperitoneal; conditions: in vivo
Mus musculus [4] = test: Anticonvulsant activity in albino CF1 mouse assessed as protection against maximal electroshock-induced seizures at 30 mg/kg, ip after 4 hrs; type: functional, organism-based; design: dose 30 mg/kg
Method in brief: (§3)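 Mice dosed ip at 30, 100 or 300 mg/kg, then tested 0.5 h and 4 h after administration in the MES or scMet test. Protection was recorded as animals protected over animals tested. Neurotoxicity was recorded as motor impairment or sedation, as animals affected over animals tested.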

Mus musculus [5] = test: Anticonvulsant activity in albino CF1 mouse assessed as protection against maximal electroshock-induced seizures at 30 mg/kg, ip after 0.5 hrs; type: functional, organism-based; design: dose 30 mg/kg; method in brief: as §3
Mus musculus [6] = test: Neurotoxicity in albino CF1 mouse assessed as minimal motor impairment at 30 mg/kg, ip after 4 hrs by rotarod test; type: toxicity, organism-based; design: dose 30 mg/kg, route intraperitoneal; conditions: in vivo; method in brief: as §3
Mus musculus [7] = test: Neurotoxicity in albino CF1 mouse assessed as minimal motor impairment at 300 mg/kg, ip after 4 hrs by rotarod test; type: toxicity, organism-based; design: dose 300 mg/kg, route intraperitoneal; conditions: in vivo; method in brief: as §3
Mus musculus [8] = test: Anticonvulsant activity in albino CF1 mouse assessed as protection against subcutaneous metrazol-induced seizures at 100 mg/kg, ip after 4 hrs; type: functional, organism-based; design: dose 100 mg/kg; method in brief: as §3
Rattus norvegicus [9] = test: Neurotoxicity in pilocarpine-induced status epilepticus Sprague-Dawley albino rat model assessed as minimal motor impairment at 100 mg/kg, ip after 4 hrs by rotarod test; type: toxicity, organism-based; design: dose 100 mg/kg, route intraperitoneal; conditions: in vivo
Rattus norvegicus [10] = test: Neurotoxicity in Sprague-Dawley albino rat assessed as minimal motor impairment at 30 mg/kg, po by rotarod test; type: toxicity, organism-based; design: dose 30 mg/kg, route oral; conditions: in vivo; method in brief: as §1
Mus musculus [11] = test: Anticonvulsant activity in albino CF1 mouse assessed as protection against subcutaneous metrazol-induced seizures at 300 mg/kg, ip after 4 hrs; type: functional, organism-based; design: dose 300 mg/kg; method in brief: as §3
Rattus norvegicus [12] = test: Neurotoxicity in pilocarpine-induced status epilepticus Sprague-Dawley albino rat model assessed as minimal motor impairment at 30 mg/kg, ip after 4 hrs by rotarod test; type: toxicity, organism-based; design: dose 30 mg/kg, route intraperitoneal; conditions: in vivo; method in brief: as §2
Rattus norvegicus [13] = test: Anticonvulsant activity in Sprague-Dawley albino rat assessed as protection against maximal electroshock-induced seizures at 30 mg/kg, po after 4 hrs; type: functional, organism-based; design: dose 30 mg/kg; method in brief: as §1
Mus musculus [14] = test: Anticonvulsant activity in ip dosed albino CF-1 mouse assessed as protection against 6 Hz psychomotor seizure; type: functional; conditions: albino CF-1, ip
Method in brief: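 Quantitative testing: rats dosed orally or ip in MES and scMet tests, and mice dosed ip, including the 6 Hz (32 mA) psychomotor seizure test. ED50 and TD50 were reported in mg/kg with ranges in parentheses. Protective index was calculated as TD50/ED50.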

Mus musculus [15] = test: Anticonvulsant activity in albino CF1 mouse assessed as protection against subcutaneous metrazol-induced seizures at 100 mg/kg, ip after 0.5 hrs; type: functional, organism-based; design: dose 100 mg/kg; method in brief: as §3
Mus musculus [16] = test: Anticonvulsant activity in albino CF1 mouse assessed as protection against maximal electroshock-induced seizures at 300 mg/kg, ip after 4 hrs; type: functional, organism-based; design: dose 300 mg/kg; method in brief: as §3
Rattus norvegicus [17] = test: Neurotoxicity in pilocarpine-induced status epilepticus Sprague-Dawley albino rat model assessed as minimal motor impairment at 100 mg/kg, ip after 2 hrs by rotarod test; type: toxicity, organism-based; design: dose 100 mg/kg, route intraperitoneal; conditions: in vivo
Rattus norvegicus [18] = test: Neurotoxicity in pilocarpine-induced status epilepticus Sprague-Dawley albino rat model assessed as minimal motor impairment at 30 mg/kg, ip after 1 hr by rotarod test; type: toxicity, organism-based; design: dose 30 mg/kg, route intraperitoneal; conditions: in vivo; method in brief: as §2
Rattus norvegicus [19] = test: Anticonvulsant activity in ip dosed Sprague-Dawley albino rat assessed as protection against pilocarpine-induced status epilepticus after 0.5 hrs; type: functional
Method in brief: (§4)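 Pilocarpine status epilepticus model in rats. Number and severity of convulsive seizures were observed behaviourally.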

Mus musculus [20] = test: Neurotoxicity in albino CF1 mouse assessed as minimal motor impairment at 100 mg/kg, ip after 4 hrs by rotarod test; type: toxicity, organism-based; design: dose 100 mg/kg, route intraperitoneal; conditions: in vivo; method in brief: as §3
Rattus norvegicus [21] = test: Neurotoxicity in pilocarpine-induced status epilepticus Sprague-Dawley albino rat model assessed as minimal motor impairment at 30 mg/kg, ip after 0.5 hrs by rotarod test; type: toxicity, organism-based; design: dose 30 mg/kg, route intraperitoneal; conditions: in vivo; method in brief: as §2
Mus musculus [22] = test: Anticonvulsant activity in albino CF1 mouse assessed as protection against subcutaneous metrazol-induced seizures at 30 mg/kg, ip after 0.5 hrs; type: functional, organism-based; design: dose 30 mg/kg; method in brief: as §3
Rattus norvegicus [23] = test: Neurotoxicity in pilocarpine-induced status epilepticus Sprague-Dawley albino rat model assessed as minimal motor impairment at 30 mg/kg, ip after 2 hrs by rotarod test; type: toxicity, organism-based; design: dose 30 mg/kg, route intraperitoneal; conditions: in vivo; method in brief: as §2
Rattus norvegicus [24] = test: Anticonvulsant activity in Sprague-Dawley albino rat assessed as protection against maximal electroshock-induced seizures at 30 mg/kg, po after 2 hrs; type: functional, organism-based; design: dose 30 mg/kg; method in brief: as §1
Rattus norvegicus [25] = test: Neurotoxicity in pilocarpine-induced status epilepticus Sprague-Dawley albino rat model assessed as minimal motor impairment at 30 mg/kg, ip after 0.25 hr by rotarod test; type: toxicity, organism-based; design: dose 30 mg/kg, route intraperitoneal; conditions: in vivo; method in brief: as §2
Mus musculus [26] = test: Neurotoxicity in albino CF1 mouse assessed as minimal motor impairment at 30 mg/kg, ip after 0.5 hrs by rotarod test; type: toxicity, organism-based; design: dose 30 mg/kg, route intraperitoneal; conditions: in vivo; method in brief: as §3
Mus musculus [27] = test: Neurotoxicity in albino CF1 mouse assessed as minimal motor impairment at 100 mg/kg, ip after 0.5 hrs by rotarod test; type: toxicity, organism-based; design: dose 100 mg/kg, route intraperitoneal; conditions: in vivo; method in brief: as §3
Rattus norvegicus [28] = test: Neurotoxicity in pilocarpine-induced status epilepticus Sprague-Dawley albino rat model assessed as minimal motor impairment at 100 mg/kg, ip after 0.25 hr by rotarod test; type: toxicity, organism-based; design: dose 100 mg/kg, route intraperitoneal; conditions: in vivo
Mus musculus [29] = test: Protective index, ratio of TD50 for ip dosed albino CF1 mouse by rotarod test to ED50 for ip dosed albino CF1 mouse by 6 Hz psychomotor seizure test; type: functional
Method in brief: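 Protective index calculated as TD50/ED50, with TD50 and ED50 taken from the same species and dosing route.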

Mus musculus [30] = test: Anticonvulsant activity in albino CF1 mouse assessed as protection against subcutaneous metrazol-induced seizures at 30 mg/kg, ip after 4 hrs; type: functional, organism-based; design: dose 30 mg/kg; method in brief: as §3
Mus musculus [31] = test: Anticonvulsant activity in albino CF1 mouse assessed as protection against maximal electroshock-induced seizures at 100 mg/kg, ip after 4 hrs; type: functional, organism-based; design: dose 100 mg/kg; method in brief: as §3
Rattus norvegicus [32] = test: Neurotoxicity in pilocarpine-induced status epilepticus Sprague-Dawley albino rat model assessed as minimal motor impairment at 100 mg/kg, ip after 0.5 hrs by rotarod test; type: toxicity, organism-based; design: dose 100 mg/kg, route intraperitoneal; conditions: in vivo
Rattus norvegicus [33] = test: Anticonvulsant activity in Sprague-Dawley albino rat assessed as protection against maximal electroshock-induced seizures at 30 mg/kg, po after 1 hr; type: functional, organism-based; design: dose 30 mg/kg; method in brief: as §1
Rattus norvegicus [34] = test: Neurotoxicity in pilocarpine-induced status epilepticus Sprague-Dawley albino rat model assessed as minimal motor impairment at 300 mg/kg, ip after 0.25 hr by rotarod test; type: toxicity, organism-based; design: dose 300 mg/kg, route intraperitoneal; conditions: in vivo; method in brief: as §2
Rattus norvegicus [35] = test: Anticonvulsant activity in Sprague-Dawley albino rat assessed as protection against pilocarpine-induced status epilepticus at 65 mg/kg, ip; type: functional, organism-based; design: dose 65 mg/kg; method in brief: as §4
Rattus norvegicus [36] = test: Anticonvulsant activity in Sprague-Dawley albino rat assessed as protection against maximal electroshock-induced seizures at 30 mg/kg, po after 15 mins; type: functional, organism-based; design: dose 30 mg/kg; method in brief: as §1
Rattus norvegicus [37] = test: Neurotoxicity in pilocarpine-induced status epilepticus Sprague-Dawley albino rat model assessed as minimal motor impairment at 300 mg/kg, ip after 0.5 hrs by rotarod test; type: toxicity, organism-based; design: dose 300 mg/kg, route intraperitoneal; conditions: in vivo; method in brief: as §2
Rattus norvegicus [38] = test: Neurotoxicity in pilocarpine-induced status epilepticus Sprague-Dawley albino rat model assessed as minimal motor impairment at 160 mg/kg, ip after 0.5 hrs by rotarod test; type: toxicity, organism-based; design: dose 160 mg/kg, route intraperitoneal; conditions: in vivo
Mus musculus [39] = test: Anticonvulsant activity in albino CF1 mouse assessed as protection against maximal electroshock-induced seizures at 100 mg/kg, ip after 0.5 hrs; type: functional, organism-based; design: dose 100 mg/kg; method in brief: as §3

CC(C)C(COC(N)=O)C(C)C
Activity (Rattus norvegicus [1]): inactive
Activity (Rattus norvegicus [2]): Non-toxic
Activity (Rattus norvegicus [3]): Non-toxic
Activity (Mus musculus [4]): inactive
Activity (Mus musculus [5]): inactive
Activity (Mus musculus [6]): Non-toxic
Activity (Mus musculus [7]): Non-toxic
Activity (Mus musculus [8]): inactive
Activity (Rattus norvegicus [9]): Non-toxic
Activity (Rattus norvegicus [10]): Non-toxic
Activity (Mus musculus [11]): inactive
Activity (Rattus norvegicus [12]): Non-toxic
Activity (Rattus norvegicus [13]): inactive
ED50 (Mus musculus [14]): 41 mg/kg
Activity (Mus musculus [15]): inactive
Activity (Mus musculus [16]): inactive
Activity (Rattus norvegicus [17]): Non-toxic
Activity (Rattus norvegicus [18]): Non-toxic
ED50 (Rattus norvegicus [19]): 94 mg/kg
ED97 (Rattus norvegicus [19]): 184 mg/kg
Activity (Mus musculus [20]): Non-toxic
Activity (Rattus norvegicus [21]): Non-toxic
Activity (Mus musculus [22]): inactive
Activity (Rattus norvegicus [23]): Non-toxic
Activity (Rattus norvegicus [24]): inactive
Activity (Rattus norvegicus [25]): Non-toxic
Activity (Mus musculus [26]): Non-toxic
Activity (Mus musculus [27]): Non-toxic
Activity (Rattus norvegicus [28]): Toxic
Ratio TD50/ED50 (Mus musculus [29]): 3.4
Activity (Mus musculus [30]): inactive
Activity (Mus musculus [31]): inactive
Activity (Rattus norvegicus [32]): Toxic
Activity (Rattus norvegicus [33]): inactive
Activity (Rattus norvegicus [34]): Toxic
Activity (Rattus norvegicus [35]): Active
Activity (Rattus norvegicus [36]): inactive
Activity (Rattus norvegicus [37]): Toxic
Activity (Rattus norvegicus [38]): Toxic
Activity (Mus musculus [39]): inactive
